Data set [1] can be described thus: Selectivity ratio of Ki for binding affinity to M1 receptor (unknown origin) to Ki for displacement of [3H]-Pirenzepine from human muscarinic M2 receptor. (In general: In a radioligand displacement assay an active substance lowers the binding of a labelled ligand.)
Data set [2] can be described thus: Selectivity ratio of Ki for binding affinity to M3 receptor (unknown origin) to Ki for displacement of [3H]-Pirenzepine from human muscarinic M2 receptor.
Data set [3] in a line: Selectivity ratio of Ki for binding affinity to M5 receptor (unknown origin) to Ki for displacement of [3H]-Pirenzepine from human muscarinic M2 receptor.
Data set [4] can be described thus: Selectivity ratio of Ki for binding affinity to M4 receptor (unknown origin) to Ki for displacement of [3H]-Pirenzepine from human muscarinic M2 receptor.
In data set [5] the target is T1, Muscarinic acetylcholine receptor M2 (Homo sapiens, UniProt P08172).
T1 sequence (P08172 whole entry): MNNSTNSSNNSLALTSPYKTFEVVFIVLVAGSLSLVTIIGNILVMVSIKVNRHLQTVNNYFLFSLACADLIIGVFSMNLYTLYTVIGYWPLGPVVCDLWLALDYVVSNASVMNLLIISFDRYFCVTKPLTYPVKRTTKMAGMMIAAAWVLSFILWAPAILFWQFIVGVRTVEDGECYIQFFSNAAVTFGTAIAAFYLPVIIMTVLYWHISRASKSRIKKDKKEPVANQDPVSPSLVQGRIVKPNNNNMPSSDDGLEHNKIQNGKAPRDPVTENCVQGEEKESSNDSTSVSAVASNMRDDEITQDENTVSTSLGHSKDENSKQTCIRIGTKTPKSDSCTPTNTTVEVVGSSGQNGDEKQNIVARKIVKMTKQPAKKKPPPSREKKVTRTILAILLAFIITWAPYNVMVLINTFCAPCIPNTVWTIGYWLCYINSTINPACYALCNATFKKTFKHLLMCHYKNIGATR
Put plainly: Displacement of [3H]-NMS from human muscarinic M2 receptor expressed in CHO cells. Type of data set: cell-based. The method, boiled down: (§1)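 Membranes from CHO cells transfected with human M1–M5 receptors; competition binding against the orthosteric antagonist [3H]-N-methylscopolamine. Ki values were taken from the competition curves. Ratios divide the Ki at M1, M3, M4 or M5 by the Ki at M2 from the same assay.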

In data set [6] the target is Muscarinic acetylcholine receptor M2 and M5 (Homo sapiens) (UniProt P08172+P08912). The data set is described as follows: Selectivity ratio of Ki for displacement of [3H]-NMS from human muscarinic M5 receptor to Ki for displacement of [3H]-NMS from human muscarinic M2 receptor. Type of data set: protein assay. The method, boiled down: as §1
Chain of Muscarinic acetylcholine receptor M2 and M5 (Homo sapiens) (P08912 whole entry, looked up, one chain of several): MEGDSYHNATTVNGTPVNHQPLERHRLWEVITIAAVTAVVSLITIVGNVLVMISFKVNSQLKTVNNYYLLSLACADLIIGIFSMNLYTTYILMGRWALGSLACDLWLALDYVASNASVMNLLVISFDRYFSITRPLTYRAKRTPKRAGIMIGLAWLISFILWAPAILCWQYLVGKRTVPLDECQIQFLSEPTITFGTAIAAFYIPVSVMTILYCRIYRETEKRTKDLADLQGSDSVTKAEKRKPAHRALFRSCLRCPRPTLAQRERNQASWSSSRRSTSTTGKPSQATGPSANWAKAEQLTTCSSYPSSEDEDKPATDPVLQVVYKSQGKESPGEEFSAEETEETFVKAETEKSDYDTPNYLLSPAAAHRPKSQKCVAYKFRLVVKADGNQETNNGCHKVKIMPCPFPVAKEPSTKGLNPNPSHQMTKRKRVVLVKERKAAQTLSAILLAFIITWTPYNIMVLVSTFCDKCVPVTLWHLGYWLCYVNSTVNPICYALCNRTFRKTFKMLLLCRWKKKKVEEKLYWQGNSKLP
The target of data set [7] is Muscarinic acetylcholine receptor M2 and M4 (Homo sapiens) (UniProt P08173+P08172). The data set is described as follows: Selectivity ratio of Ki for displacement of [3H]-NMS from human muscarinic M4 receptor to Ki for displacement of [3H]-NMS from human muscarinic M2 receptor. The data set is classed as protein assay. The method, boiled down:
as §1

Data set [8] has as its target Muscarinic acetylcholine receptors; M2 & M3 (Homo sapiens) (UniProt P20309+P08172). The data set is described as follows: Selectivity ratio of Ki for displacement of [3H]-NMS from human muscarinic M3 receptor to Ki for displacement of [3H]-NMS from human muscarinic M2 receptor. Type of data set: protein assay. The method, boiled down:
as §1

For data set [9], the target named is Muscarinic acetylcholine receptors; M1 & M2 (Homo sapiens) (UniProt P11229+P08172). Put plainly: Selectivity ratio of Ki for displacement of [3H]-NMS from human muscarinic M1 receptor to Ki for displacement of [3H]-NMS from human muscarinic M2 receptor. Type of data set: protein assay. The method, boiled down: as §1
Data set [10] addresses T2, Muscarinic acetylcholine receptor M2 (Homo sapiens) (UniProt P08172).
T2 sequence (whole entry): T1 sequence (P08172 whole entry)
Conditions: HEK293T, filed as antagonist.

For data set [11], the target named is T2, Muscarinic acetylcholine receptor M2 (Homo sapiens). Put plainly: Binding affinity to N-terminal human M2 receptor expressed in HEK293T cell pretreated for 5 mins in presence of atropine by BRET assay. Type of data set: cell-based. As to conditions: filed as antagonist, dose <= 1000.0 nM. (In BRET a luciferase serves as donor, and the signal depends on an acceptor being close.)

Data set [12] is described as follows: Photostability of compound in PBS buffer at 4 W/450 nm measured after 10 mins. Type of data set: physicochemical. An outline of the steps:
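Probe in PBS (pH 7) under continuous light (4 W, 450 nm); fluorescence intensity was followed over irradiation time up to 10 min.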

Data set [13] concerns the target T2, Muscarinic acetylcholine receptor M2 (Homo sapiens). The data set is described as follows: Binding affinity to human M2 receptor expressed in HEK293T cell membrane cells by STED microscopic analysis. Type of data set: cell membranes. Conditions: filed as antagonist.
Data set [14] has the same target. Put plainly: Binding affinity to human M2 receptor expressed in HEK293T cells measured for 3 min by confocal microscopic analysis. Type of data set: cell-based. Conditions: filed as antagonist.
Data set [15] has the same target. Put plainly: Binding affinity to human M2 receptor expressed in HEK293T cells by two-photon microscopic analysis. Conditions: filed as antagonist. The data set is classed as cell-based.
Data set [16] has the same target. The data set is described as follows: Binding affinity to human M2 receptor expressed in HEK293T cells by confocal microscopic analysis. Type of data set: cell-based.

The structures appear in SMILES notation. Activity calls are given as the source filed them. The calls are words filed in the database; no cut-off is given here.

Take `CCN(CC)CC1CCCCN1CC(=O)N1c2ccccc2C(=O)Nc2cccnc21` (stereo not given): the Ratio Ki in data set [1] is 7; in data set [2] it was 16; in data set [3] it was 44; in [4], 4.
Usually Ki stands for a measure of affinity in units of concentration, obtained from inhibition or displacement. A lower Ki goes with higher affinity. `O=C(CCCCCNC(=O)COc1ccc(/C=C/C2=[N+]3C(=Cc4ccc(-c5cccs5)n4[B-]3(F)F)C=C2)cc1)NCCNC(=O)CCc1cn(CCCCC2CCN(CC(=O)N3c4ccccc4NC(=O)c4ccccc43)CC2)cn1`: in data set [5], the affinity corresponds to a Ki of 0.7 nM. Also, the Ratio Ki amounted to 14.5 in [6], 0.6 in data set [7], 53.7 in data set [8] and 1.4 in [9].
Regarding `CCCC(C)(C)C(=O)N(CC)CCCC1CCN(CC(=O)N2c3ccc(Cl)cc3C(=O)Nc3cccnc32)CC1`, the Ratio Ki in data set [1] came out at 355; in data set [2], 26; in data set [3], 48; in data set [4], 6.
In the case of `Cc1cc(/C=C/C=C/c2ccc(N(C)C)cc2)cc(C)[n+]1CCNC(=O)CCc1cn(CCCCC2CCN(CC(=O)N3c4ccccc4NC(=O)c4ccccc43)CC2)cn1`, the Ki in data set [5] stood at 0.9 nM. Further, the Ratio Ki in data set [6] turned out to be 77.6; in [7], 4.7; in data set [8] it was 93.3; in data set [9], 5.4.
Consider `Nc1ccccc1C(=O)N1CCC(N2CCC(Cc3ccc(S(=O)(=O)c4cccc(Cl)c4)cc3)CC2)CC1`, for which, in [10], the Ka was 8.06 10^3/s/M.
In data set [5], `Cc1cc(/C=C/c2cc3c4c(c2)CCCN4CCC3)cc(C)[n+]1CCN1CCN(CCCCC2CCN(CC(=O)N3c4ccccc4NC(=O)c4ccccc43)CC2)CC1` had a Ki of 1 nM. In addition, the Ratio Ki is 132 in data set [6], 2.8 in data set [7], 66 in data set [8] and 5 in data set [9].
Consider `O=C(CCOCCOCCNC(=O)c1ccc(-c2c3cc(F)c(=O)cc-3oc3cc(O)c(F)cc23)c(C(=O)O)c1)NCCOCCOCCNc1ccccc1C(=O)N1CCC(N2CCC(Cc3ccc(S(=O)(=O)c4cccc(Cl)c4)cc3)CC2)CC1`, for which the Activity result in data set [11] is “Dose-dependent-effect”. Also, the Stability entry in data set [12] is “Stable”. Further, the outcome in [13], in data set [14] and in data set [15] was Active. Further, the outcome in data set [16] was inactive.
Take `Cc1cc(/C=C/C=C/c2ccc(N(C)C)cc2)cc(C)[n+]1CCN1CCN(CCCCC2CCN(CC(=O)N3c4ccccc4NC(=O)c4ccccc43)CC2)CC1`: in data set [5], the affinity corresponds to a Ki of 3.2 nM. The Ratio Ki in data set [6] came out at 126; in data set [7] it was 3.2; in data set [8], 50.1; in data set [9] it was 4.
As for `CN(C)c1ccc2c(-c3ccc(C(=O)NCCN4CCN(CCCCC5CCN(CC(=O)N6c7ccccc7NC(=O)c7ccccc76)CC5)CC4)cc3C(=O)[O-])c3ccc(=[N+](C)C)cc-3oc2c1`, in [5], the affinity corresponds to a Ki of 0.2 nM. The Ratio Ki in [6] amounted to 741; in data set [7] it was 4.1; in data set [8] it was 339; in data set [9] it was 10.7.
Take `Cc1cc(/C=C/c2cc3c4c(c2)CCCN4CCC3)cc(C)[n+]1CCNC(=O)CCc1cn(CCCCC2CCN(CC(=O)N3c4ccccc4NC(=O)c4ccccc43)CC2)cn1`: the affinity in data set [5], expressed as Ki, was 1.3 nM. The Ratio Ki came out at 30.1 in data set [6], 1.9 in data set [7], 51.3 in data set [8] and 5.2 in [9].
`CC1(C)C(/C=C/C=C/C=C2/N(CCCCCC(=O)NCCNC(=O)CCc3cn(CCCCC4CCN(CC(=O)N5c6ccccc6NC(=O)c6ccccc65)CC4)cn3)c3cccc(S(=O)(=O)O)c3C2(C)C)=[N+](CCCCS(=O)(=O)[O-])c2ccccc21`: the affinity in data set [5], expressed as Ki, was 0.8 nM. For the same compound, the Ratio Ki in data set [6] amounted to 200; in data set [7] it was 39.8; in data set [8], 200; in data set [9], 6.3.
As to `CN(C)c1ccc2c(-c3ccc(C(=O)NCCNC(=O)CCc4cn(CCCCC5CCN(CC(=O)N6c7ccccc7NC(=O)c7ccccc76)CC5)cn4)cc3C(=O)[O-])c3ccc(=[N+](C)C)cc-3oc2c1`, the Ki in data set [5] was determined as 1.7 nM. The Ratio Ki in data set [6] amounted to 155; in data set [7], 2; in data set [8], 72.4; in data set [9], 3.4.

The record behind these values is ChEMBL document CHEMBL6109171, “Design, Synthesis, and Evaluation of a New Fluorescent Ligand for the M2 Muscarinic Acetylcholine Receptor” (ACS Med Chem Lett, 2025).
